# Assay outcomes (PubChem BioAssay)
# Compounds with a hit are over-represented: about 3% of the library has one in this group of screens.
# PGC1a acetyl inh: lowers PGC1a acetylation signal in U2OS cells. AlphaScreen anti-acetyl-lysine; with virally co-expressed GCN5 acetyltransferase. inhibition, % at 15.6 µM. actives 0.17% (n = 350,000);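 active = every replicate shows inhibition of at least 40%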;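 also: 0% = neutral control wells and 100% = positive control wells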
# rRNA inh HTS: inhibits bacterial ribosomal RNA function over humanized ribosomes. E. coli WT GFP vs humanized-ribosome RFP mutants, fluorescence, 24 h; stronger effect = lower value; DMSO median 0, no signal -100. GFP signal change (wild-type ribosome), % (test concentration not listed). actives 1.6% (n = 350,000);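 active = significant combined selectivity score with lowered wild-type GFP, culture density cut under 30%, mutant RFP and density less affected; inactive = any of these conditions unmet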
# SIRT5 block: inhibitors of human sirtuin-5 desuccinylase; Purified SirT5, succinyl-peptide AMC, trypsin-coupled fluorescence; inhibition, % at 15 µM; actives 1.1% (n = 330,000); AID 652115; in the data active = inhibition above about 15%
# Target sequence (Q9NXA8 whole entry, looked up): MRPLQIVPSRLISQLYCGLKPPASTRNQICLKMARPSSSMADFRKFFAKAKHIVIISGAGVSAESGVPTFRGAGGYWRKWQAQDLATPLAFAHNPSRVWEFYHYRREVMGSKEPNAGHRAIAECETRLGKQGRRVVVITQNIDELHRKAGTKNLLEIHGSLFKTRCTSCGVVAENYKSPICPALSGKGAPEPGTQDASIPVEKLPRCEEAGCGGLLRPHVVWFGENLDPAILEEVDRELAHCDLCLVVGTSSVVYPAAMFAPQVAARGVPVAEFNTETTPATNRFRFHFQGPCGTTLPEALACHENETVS
# Cneo AK release: Cryptococcus neoformans lysis via adenylate kinase release; actives 0.2% (n = 360,000); C. neoformans lysis, adenylate kinase release luminescence, 4 h; normalised: neutral wells 0, clomiphene wells 100; lysis activity, % at 15 µM;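 active = mean lysis activity across replicates of at least 80%, whatever share of replicates individually reach that level; inactive = mean lysis activity below 80%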
#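 Signal: Adenylate kinase release luminescence | Assay system: Log-phase Cryptococcus neoformans yeast cells | Input: Cells at 5 × 10^6 per mL | Buffer or medium: Fresh YPD growth medium | Compound: Single dose | Schedule: Static 4 h at 37 °C with compound, 1 h detection | Controls: Clomiphene | Read-out: Luminescence rise reflecting yeast cell lysis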
# Statin myotox sup: suppression of simvastatin myotoxicity | AID 602340 | C2C12 myotubes + simvastatin, ATP luminescence, 48 h; scaled: DMSO 0, geranylgeraniol control 100 | rescue of ATP level, % at 7.49 µM | actives 0.78% (n = 330,000);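 active = mean ATP rescue above about 67%, or every replicate alone reaching that limit, limit read from the data, passing the limit was not always enough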;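 also: myotubes were challenged with 10 µM simvastatin during compound exposure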
# S100A4 inh HTS: S100A4-myosin IIA interaction inhibition. P26447. S100A4/TAMRA-MyoIIA peptide fluorescence polarization. inhibition, % at 10.7 µM. actives 0.14% (n = 360,000). AID 652163;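 active = mean inhibition of at least 70% across replicates, with every replicate also reaching that level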
# Target sequence (P26447 whole entry, looked up): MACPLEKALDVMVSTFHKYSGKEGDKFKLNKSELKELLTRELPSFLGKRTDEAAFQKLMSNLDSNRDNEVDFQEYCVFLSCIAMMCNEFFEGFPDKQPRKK
#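 Compound dosing: one dose per compound; test system: human S100A4 monomer with TAMRA-labelled myosin IIA peptide; probe or stimulus: TAMRA-labelled myosin IIA heavy-chain peptide probe, 5 nM; medium: HEPES buffer with Ca2+, pH 7.2; schedule: 5 min incubation before reading; benchmarks: neutral control DMSO, positive control TFP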
# * = called active by the depositor; · = no result given.
SMILES,PGC1a acetyl inh,rRNA inh HTS,SIRT5 block,Cneo AK release,Statin myotox sup,S100A4 inh HTS
CC(C)NC(=O)N(C)C[C@H]1Oc2ccc(NC(=O)CCCCCC(=O)Nc3ccccc3N)cc2CC(=O)N([C@@H](C)CO)C[C@@H]1C,9,4,-1,41,-23,2
COc1ccc(-c2noc(CSc3nnc(-c4ccccc4)n3C)n2)cc1,-3,-22*,0,0,·,-1
N#Cc1cccc(C#N)c1Oc1ccc(S(=O)(=O)Nc2ccc(Cl)cc2)cc1,·,-38*,-5,·,·,-3
O=C(Cc1ccccc1)Nc1ccccc1N1CCN(c2ccccc2)CC1,5,-23*,0,2,41,0
CCCC(=O)Nc1ccc(Cl)c(NC(=O)c2ccco2)c1,-11,·,·,1,4,·
Cc1c(C(=O)OCC(O)=C(C#N)c2nc3ccccc3[nH]2)oc2ccc(Br)cc12,-2,-7,30*,·,·,-6
CCCn1c(SCC(=O)Nc2ccc3c(c2)OCO3)nc2c1c(=O)n(C)c(=O)n2C,5,8,25*,0,-7,2
C[C@H]1CN([C@@H](C)CO)C(=O)c2cc(-c3cncnc3)cnc2O[C@H]1CN(C)C(=O)Cc1ccccc1,18,8,3,45,4,-4
CCC(=O)n1nc(-c2ccccc2)nc1NCc1ccccc1,9,-3,3,·,-15,-4
CC(C)C#Cc1cnc2c(c1)C(=O)N([C@H](C)CO)C[C@H](C)[C@@H](CN(C)C(=O)CN1CCOCC1)O2,8,4,39*,-1,-1,-16
C[C@@H]1CCCCO[C@H](CN(C)S(C)(=O)=O)[C@H](C)CN([C@@H](C)CO)C(=O)c2cc(N(C)C)ccc2O1,-4,5,6,-1,-26,-2
O=C1S/C(=C\C=C\c2ccco2)C(=O)N1c1ccc(O)cc1,·,·,5,·,·,-15
O=C1OC(c2ccccc2)c2ccccc21 (stereo not drawn),·,1,0,·,·,-5
C[C@@H]1CN([C@H](C)CO)C(=O)c2cc(NC(=O)Nc3ccc(C(F)(F)F)cc3)ccc2O[C@@H]1CN(C)C(=O)Nc1ccc2c(c1)OCO2,-9,4,15*,-1,-32,-1
C[C@@H]1CCCCO[C@@H](CN(C)C(=O)NC2CCCCC2)[C@H](C)CN([C@H](C)CO)C(=O)c2cc(NC(=O)C3CCCCC3)ccc2O1,18,-4,13,-2,17,26
COc1ccc(NC(=S)Nc2cccc(Cl)c2)cc1OC,-5,-40,112*,4,4,4
Fc1ccc(NC(=S)Nc2cc(-c3ccccc3)[nH]n2)cc1Cl,-4,-54*,0,1,-7,-6
CN1c2ccc(-c3ccc(C#N)cc3)cc2[C@H]2[C@H](CCN2C(=O)NC2CCCC2)[C@@H]1CO,-9,-2,-16,12,-6,-1
CCCNC(=O)[C@H]1[C@H](CO)[C@H]2Cn3c(ccc(C4=CCCC4)c3=O)[C@@H]1N2CCC(F)(F)F,·,0,-18,4,2,0
Cc1cnc(CNC(=O)CC2C(=O)NCCN2Cc2ccccc2C(F)(F)F)cn1 (stereo not drawn),·,6,0,1,3,0
COC(=O)c1cc2c(c3c4ccccc4n(S(=O)(=O)c4ccccc4)c13)C(=O)N(Cc1ccco1)C2,·,-19,·,·,·,-2
COCC#Cc1ccc([C@H]2[C@@H](CO)N3CCCCN(C(=O)Nc4cc(F)ccc4F)C[C@H]23)cc1,-5,-1,0,1,-7,-19
COc1ccc(CC(=O)OCC(=O)c2ccc[nH]2)cc1,8,4,-1,-1,11,2
CC(=O)N[C@@H]1CC[C@H](CCNC(=O)C2CCC2)O[C@@H]1CO,2,4,1,1,-1,8
CSc1ccccc1NC(=S)N/N=C/c1cccn1Cc1ccc(F)cc1,4,-21*,-3,·,·,5
SMILES,PGC1a acetyl inh,rRNA inh HTS,SIRT5 block,Cneo AK release,Statin myotox sup,S100A4 inh HTS
O=C(CC(F)(F)F)N1C[C@@H]2[C@H](c3ccccc31)[C@H](CO)N2C(=O)C1CCOCC1,-9,3,-1,1,-14,6
CC1CCN(C(=O)CNC(=O)c2cccc(OC(F)F)c2)CC1,1,12,0,-2,-15,2
CN1C(=O)[C@@](O)(c2cn(C)c3ccccc23)c2cc(Br)ccc21,·,-23*,-5,·,·,-3
CO[C@@H](CN(C)C(=O)c1ccccc1F)[C@@H](C)CN([C@H](C)CO)S(=O)(=O)c1ccc(Cl)cc1,-1,-4,-1,55,-17,15
Cn1ncc2c(O/N=C(\N)c3ccc(C(C)(C)C)cc3)ncnc21,96*,·,·,3,·,·
O=C(COc1ncnc2ccccc12)c1ccc2c(c1)OCCO2,7,·,·,·,72*,·
S=C(NCc1ccccc1)NC1CCCc2ccccc21 (stereo not drawn),-13,-50,112*,·,·,-4
CO[C@@H]1CN(C)C(=O)c2cc(NC(=O)c3cccc(F)c3)ccc2OC[C@@H](C)N(C(C)=O)C[C@@H]1C,4,1,·,·,-1,·
CC12CCCC(C(C#N)C(N)=O)(C1)NC(=O)C2C#N (stereo not drawn),-1,6,20*,1,4,2
CCNC(=S)N/N=C/c1cc(C)n(-c2ccc(Cl)cc2)c1C,11,5,16*,·,·,-3
Cc1ccc(S(=O)(=O)Nc2ccc3c(c2)CC(=O)N([C@@H](C)CO)C[C@H](C)[C@H](CN(C)Cc2ccc(Cl)c(Cl)c2)O3)cc1,-4,2,-7,0,12,-8
CCc1nc2ccc(C(=O)N(CC)CCN(C)C)cn2c1N(CC)C(=O)NCCc1ccccc1,·,13,29*,1,-3,1
Cc1ccc(C)c(-c2nnc(NC(=O)c3ccco3)o2)c1,·,-38,-3,-9,-13,4
CC(=O)N1[C@H](CO)[C@H](c2ccc(-c3cccnc3)cc2)[C@H]1CNC(=O)C1CC1,7,3,-2,·,·,-1
C[C@H](CO)N1C[C@H](C)[C@@H](CN(C)Cc2ccc(-c3ccccc3)cc2)Oc2ccc(NS(=O)(=O)c3ccccc3)cc2CC1=O,-6,3,18*,-1,-6,-2
